Measurements published in ChEMBL document CHEMBL1649165, “Activity profile in vitro of micafungin against Spanish clinical isolates of common and emerging species of yeasts and molds” (2009).
Values after ≈ are worked out from the molar mass of the structure shown.

Tests used:
Assay type in all cases: functional
Candida metapsilosis = assay: Antimicrobial activity against Candida metapsilosis by broth microdilution method; settings: Lodderomyces metapsilosis
Outline: (§1)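 Clinical isolates from human patients, tested by broth microdilution using the AFST-EUCAST reference procedure for fermentative yeasts. The MIC was read per that reference method.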

Pichia norvegensis = assay: Antimicrobial activity against Candida norvegensis by broth microdilution method; outline: as §1
Lomentospora prolificans = assay: Antimicrobial activity against Scedosporium prolificans by broth microdilution method
Outline: (§2)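 Filamentous fungus clinical isolates tested by the AFST-EUCAST reference broth microdilution method for moulds. For echinocandins, the endpoint was the minimum effective concentration: the lowest drug concentration giving aberrant hyphal growth, read with an inverted microscope.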

Ustilago = assay: Antimicrobial activity against Ustilago spp by broth microdilution method
Rhizopus arrhizus = assay: Antimicrobial activity against Rhizopus oryzae by broth microdilution method; outline: as §2
Aspergillus ochraceus = assay: Antimicrobial activity against Aspergillus ochraceus by broth microdilution method
Outline: (§3)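 Clinical mould isolates, tested by broth microdilution using the AFST-EUCAST reference method for filamentous fungi. For echinocandins, the endpoint was the minimum effective concentration: the lowest drug concentration giving aberrant hyphal growth, read with an inverted microscope.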

Aspergillus fumigatus = assay: Antimicrobial activity against Aspergillus fumigatus by broth microdilution method; outline: as §3
Aspergillus glaucus = assay: Antimicrobial activity against Aspergillus glaucus by broth microdilution method; outline: as §3
Candida tropicalis = assay: Antimicrobial activity against Candida tropicalis by broth microdilution method; outline: as §1
Trichoderma = assay: Antimicrobial activity against Trichoderma spp. by broth microdilution method; outline: as §2
Saccharomyces cerevisiae = assay: Antimicrobial activity against Saccharomyces cerevisiae by broth microdilution method
Exophiala jeanselmei = assay: Antimicrobial activity against Exophiala jeanselmei by broth microdilution method
Aspergillus sclerotiorum = assay: Antimicrobial activity against Aspergillus sclerotiorum by broth microdilution method; outline: as §3
[Candida] zeylanoides = Antimicrobial activity against Candida zeylanoides by broth microdilution method; settings: Dujonia zeylanoides; outline: as §1
Acremonium sp. = assay: Antimicrobial activity against Acremonium sp.by broth microdilution method; outline: as §3
Lichtheimia corymbifera = assay: Antimicrobial activity against Mycocladus corymbiferus by broth microdilution method; outline: as §2
Yarrowia lipolytica = assay: Antimicrobial activity against Yarrowia lipolytica by broth microdilution method
Wickerhamomyces anomalus = assay: Antimicrobial activity against Candida pelliculosa by broth microdilution method; settings: Hansenula anomala; outline: as §1
Geotrichum candidum = assay: Antimicrobial activity against Galactomyces geotrichum by broth microdilution method
[Candida] inconspicua = Antimicrobial activity against Candida inconspicua by broth microdilution method; settings: Pichia inconspicua; outline: as §1
Trichosporon domesticum = assay: Antimicrobial activity against Trichosporon mycotoxinivorans by broth microdilution method; settings: Apiotrichum domesticum
Outline: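 Spanish human clinical isolates were tested as nonfermentative yeasts by broth microdilution. The method strictly followed the EUCAST recommendations, with a minor modification to improve growth, and the read-out was the MIC.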

Trichosporon jirovecii = assay: Antimicrobial activity against Trichosporon jirovecii by broth microdilution method; settings: Cutaneotrichosporon jirovecii
Outline: (§4)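 Nonfermentative yeast clinical isolates (Rhodotorula, Trichosporon) tested by broth microdilution. The EUCAST yeast recommendations were followed strictly, with one minor modification to improve growth. MIC was read as the endpoint.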

[1] = system: Cryptococcus deneoformans; assay: Antimicrobial activity against Cryptococcus neoformans var. neoformans by broth microdilution method
Outline: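 Clinical isolates of nonfermentative yeasts, tested by broth microdilution following EUCAST recommendations. The only change from that method was a minor modification to improve growth.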

[2] = system: Kazachstania pintolopesii; assay: Antimicrobial activity against Candida pintolopesii by broth microdilution method; settings: Arxiozyma pintolopesii; outline: as §1
Scytalidium hyalinum = assay: Antimicrobial activity against Scytalidium hyalinum by broth microdilution method; settings: Neoscytalidium hyalinum; outline: as §2
Aspergillus sydowii = assay: Antimicrobial activity against Aspergillus sydowii by broth microdilution method; outline: as §3
Kluyveromyces marxianus = assay: Antimicrobial activity against Candida kefyr by broth microdilution method; outline: as §1
[3] = system: Meyerozyma guilliermondii; assay: Antimicrobial activity against Candida guilliermondii by broth microdilution method; outline: as §1
[4] = Antimicrobial activity against Hormographiella aspergillata by broth microdilution method; settings: Coprinopsis cinerea; outline: as §2
Hortaea werneckii = assay: Antimicrobial activity against Hortaea werneckii by broth microdilution method
Candida albicans = assay: Antimicrobial activity against Candida albicans by broth microdilution method; outline: as §1
Trichosporon inkin = assay: Antimicrobial activity against Trichosporon inkin by broth microdilution method; outline: as §4
Fusarium proliferatum = assay: Antimicrobial activity against Fusarium proliferatum by broth microdilution method; outline: as §3
Penicillium = assay: Antimicrobial activity against Penicillium spp. by broth microdilution method; outline: as §2
Nakaseomyces glabratus = assay: Antimicrobial activity against Candida glabrata by broth microdilution method; outline: as §1
[5] = system: Cladophialophora bantiana; assay: Antimicrobial activity against Cladophialophora bantiana by broth microdilution method; outline: as §3
Candida orthopsilosis = assay: Antimicrobial activity against Candida orthopsilosis by broth microdilution method; settings: Lodderomyces orthopsilosis; outline: as §1
Phialemonium curvatum = assay: Antimicrobial activity against Phialemonium curvatum by broth microdilution method; settings: Thyridium curvatum; outline: as §2
Torulaspora delbrueckii = assay: Antimicrobial activity against Candida coliculosa by broth microdilution method; outline: as §1

What does the source list for `C[C@@H]1[C@H](O)[C@@H](C)/C=C/C=C/C=C/C=C/C=C/C=C/C=C/[C@H](O[C@@H]2O[C@H](C)[C@@H](O)[C@H](N)[C@@H]2O)C[C@@H]2O[C@](O)(C[C@@H](O)C[C@@H](O)[C@H](O)CC[C@@H](O)C[C@@H](O)CC(=O)O[C@H]1C)C[C@H](O)[C@H]2C(=O)O` [AMPHOTERICIN B]?
MIC50 (Candida metapsilosis): 0.12 µg/mL (≈ 0.13 µM); MIC90 (Candida metapsilosis): 1 µg/mL (≈ 1.08 µM); MIC50 (Pichia norvegensis): 0.12 µg/mL (≈ 0.13 µM); MIC90 (Pichia norvegensis): 1 µg/mL (≈ 1.08 µM); MIC50 (Lomentospora prolificans): > 16 µg/mL; MIC90 (Lomentospora prolificans): > 16 µg/mL; MIC50 (Ustilago): 0.5 µg/mL (≈ 0.541 µM); MIC90 (Ustilago): 8 µg/mL (≈ 8.66 µM); MIC50 (Rhizopus arrhizus): 0.5 µg/mL (≈ 0.541 µM); MIC90 (Rhizopus arrhizus): 2 µg/mL (≈ 2.16 µM); MIC50 (Aspergillus ochraceus): 0.5 µg/mL (≈ 0.541 µM); MIC90 (Aspergillus ochraceus): > 16 µg/mL; MIC50 (Aspergillus fumigatus): 0.25 µg/mL (≈ 0.271 µM); MIC90 (Aspergillus fumigatus): 0.5 µg/mL (≈ 0.541 µM); MIC50 (Aspergillus glaucus): 0.5 µg/mL (≈ 0.541 µM); MIC90 (Aspergillus glaucus): > 16 µg/mL; MIC50 (Candida tropicalis): 0.12 µg/mL (≈ 0.13 µM); MIC90 (Candida tropicalis): 0.25 µg/mL (≈ 0.271 µM); MIC50 (Trichoderma): 0.5 µg/mL (≈ 0.541 µM); MIC90 (Trichoderma): > 16 µg/mL; MIC50 (Saccharomyces cerevisiae): 0.12 µg/mL (≈ 0.13 µM); MIC90 (Saccharomyces cerevisiae): 0.25 µg/mL (≈ 0.271 µM); MIC50 (Exophiala jeanselmei): 0.25 µg/mL (≈ 0.271 µM); MIC90 (Exophiala jeanselmei): 1 µg/mL (≈ 1.08 µM); MIC50 (Aspergillus sclerotiorum): 0.5 µg/mL (≈ 0.541 µM); MIC90 (Aspergillus sclerotiorum): > 16 µg/mL; MIC50 ([Candida] zeylanoides): 0.12 µg/mL (≈ 0.13 µM); MIC90 ([Candida] zeylanoides): 1 µg/mL (≈ 1.08 µM); MIC50 (Acremonium sp.): 4 µg/mL (≈ 4.33 µM); MIC90 (Acremonium sp.): > 16 µg/mL; MIC50 (Lichtheimia corymbifera): 0.12 µg/mL (≈ 0.13 µM); MIC90 (Lichtheimia corymbifera): 0.25 µg/mL (≈ 0.271 µM); MIC50 (Yarrowia lipolytica): 0.5 µg/mL (≈ 0.541 µM); MIC90 (Yarrowia lipolytica): 0.5 µg/mL (≈ 0.541 µM); MIC50 (Wickerhamomyces anomalus): 0.12 µg/mL (≈ 0.13 µM); MIC90 (Wickerhamomyces anomalus): 1 µg/mL (≈ 1.08 µM); MIC50 (Geotrichum candidum): 0.25 µg/mL (≈ 0.271 µM); MIC90 (Geotrichum candidum): 0.5 µg/mL (≈ 0.541 µM); MIC50 ([Candida] inconspicua): 0.12 µg/mL (≈ 0.13 µM); MIC90 ([Candida] inconspicua): 1 µg/mL (≈ 1.08 µM); MIC50 (Trichosporon domesticum): 0.5 µg/mL (≈ 0.541 µM); MIC90 (Trichosporon domesticum): 8 µg/mL (≈ 8.66 µM); MIC50 (Trichosporon jirovecii): 0.5 µg/mL (≈ 0.541 µM); MIC90 (Trichosporon jirovecii): 8 µg/mL (≈ 8.66 µM); MIC50 [1]: 0.12 µg/mL (≈ 0.13 µM); MIC90 [1]: 2 µg/mL (≈ 2.16 µM); MIC50 [2]: 0.12 µg/mL (≈ 0.13 µM); MIC90 [2]: 1 µg/mL (≈ 1.08 µM); MIC50 (Scytalidium hyalinum): 0.25 µg/mL (≈ 0.271 µM); MIC90 (Scytalidium hyalinum): 1 µg/mL (≈ 1.08 µM); MIC50 (Aspergillus sydowii): 1 µg/mL (≈ 1.08 µM); MIC90 (Aspergillus sydowii): 2 µg/mL (≈ 2.16 µM); MIC50 (Kluyveromyces marxianus): 0.25 µg/mL (≈ 0.271 µM); MIC90 (Kluyveromyces marxianus): 0.5 µg/mL (≈ 0.541 µM); MIC50 [3]: 0.06 µg/mL (≈ 0.0649 µM); MIC90 [3]: 0.5 µg/mL (≈ 0.541 µM); MIC50 [4]: 0.5 µg/mL (≈ 0.541 µM); MIC90 [4]: > 16 µg/mL; MIC50 (Hortaea werneckii): 0.25 µg/mL (≈ 0.271 µM); MIC90 (Hortaea werneckii): 1 µg/mL (≈ 1.08 µM); MIC50 (Candida albicans): 0.06 µg/mL (≈ 0.0649 µM); MIC90 (Candida albicans): 0.12 µg/mL (≈ 0.13 µM); MIC50 (Trichosporon inkin): 0.12 µg/mL (≈ 0.13 µM); MIC90 (Trichosporon inkin): 1 µg/mL (≈ 1.08 µM); MIC50 (Fusarium proliferatum): 2 µg/mL (≈ 2.16 µM); MIC90 (Fusarium proliferatum): 4 µg/mL (≈ 4.33 µM); MIC50 (Penicillium): 0.5 µg/mL (≈ 0.541 µM); MIC90 (Penicillium): 2 µg/mL (≈ 2.16 µM); MIC50 (Nakaseomyces glabratus): 0.12 µg/mL (≈ 0.13 µM); MIC90 (Nakaseomyces glabratus): 0.25 µg/mL (≈ 0.271 µM); MIC50 [5]: 0.25 µg/mL (≈ 0.271 µM); MIC90 [5]: 1 µg/mL (≈ 1.08 µM); MIC50 (Candida orthopsilosis): 0.12 µg/mL (≈ 0.13 µM); MIC90 (Candida orthopsilosis): 1 µg/mL (≈ 1.08 µM); MIC50 (Phialemonium curvatum): 0.5 µg/mL (≈ 0.541 µM); MIC90 (Phialemonium curvatum): > 16 µg/mL; MIC50 (Torulaspora delbrueckii): 0.12 µg/mL (≈ 0.13 µM); MIC90 (Torulaspora delbrueckii): 1 µg/mL (≈ 1.08 µM)
